NR2E3 ag-1: activates human NR2E3 receptor; Q9Y5X4; CHO-S Gal4-NCOR/VP16-NR2E3 two-hybrid, luciferase; inhibition of corepressor binding, % at 3.98 µM; 360,000 compounds, 0.35% hits; AID 602229;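 active = inhibition above the mean of all tested compounds plus 3 SD, cut at about 70% in these data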;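 note: higher means lower luciferase signal from less NR2E3 corepressor binding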
Target sequence (Q9Y5X4 whole entry, looked up, the tested form may be a part): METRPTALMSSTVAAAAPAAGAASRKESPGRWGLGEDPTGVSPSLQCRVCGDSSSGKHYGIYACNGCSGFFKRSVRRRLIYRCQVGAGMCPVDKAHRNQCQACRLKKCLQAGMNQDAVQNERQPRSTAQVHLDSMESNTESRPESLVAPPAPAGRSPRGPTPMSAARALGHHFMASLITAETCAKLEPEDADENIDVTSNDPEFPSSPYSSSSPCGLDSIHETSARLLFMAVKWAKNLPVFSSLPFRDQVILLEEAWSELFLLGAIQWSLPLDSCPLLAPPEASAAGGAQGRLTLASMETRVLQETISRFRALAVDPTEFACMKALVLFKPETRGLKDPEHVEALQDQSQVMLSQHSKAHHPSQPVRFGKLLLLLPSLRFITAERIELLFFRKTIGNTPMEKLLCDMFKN
PG9 Ab binder: binds the HIV-1 gp120 antibody PG9; TR-FRET gp120-PG9 antibody binding; AID 624416; inhibition, % at 6.7 µM; 360,000 compounds, 0.43% hits; in the data active = inhibition above about 8.5%
NR2E3 ag-2: agonists of human nuclear receptor NR2E3; inhibition of corepressor binding, % at 4.78 µM; GST-NR2E3/biotin-RetCOR TR-FRET, 1536-well; 320,000 compounds, 0.12% hits; Q9Y5X4;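 active = percent inhibition above the cutoff of mean plus 3 SD of all tested compounds, set per screening campaign, cut at about 20% in these data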
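System: GST-tagged NR2E3 plus biotinylated RetCOR corepressor; Buffer or medium: pH 7.5 Tris-based buffer; Probe or stimulus: RetCOR corepressor, biotinylated, 7 nM; Doses: compound at 4.8 µM, single dose; Schedule: 5 h incubation at 4 °C; Technique: time-resolved FRET; Evaluation: percent inhibition of TR-FRET ratio; Replication: one well per compound, singlicate testing.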
NR1D1 modulator: Rev-erb alpha (human) modulation; 370,000 compounds, 0.79% hits; Rev-erbα–FITC-DNA binding, fluorescence polarization, 90 min; activity, % at 10 µM;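 active = activity above about 14%, limit read from the data; passing the limit was not always enough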
NR2E3 ag conf: NR2E3 agonism confirmed in two-hybrid assay; 2,300 compounds, 51% hits; CHO-S mammalian two-hybrid NR2E3-NCOR, luciferase luminescence; shares compounds with NR2E3 ag-1; AID 624378; inhibition, % at 3.98 µM;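 active = average inhibition above a cutoff equal to the mean inhibition of all tested compounds plus one SD, cut at about 70% in these data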
GAL4-VP16 luc: reduces GAL4-VP16 reporter signal in NR2E3 counterscreen; 2,300 compounds, 29% hits; shares compounds with NR2E3 ag-1; CHO-S GAL4-VP16 luciferase reporter, luminescence; inhibition, % at 3.98 µM; AID 624379;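 active = mean inhibition above a cutoff equal to the average over all tested compounds plus one standard deviation, cut at about 70% in these data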;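 note: luciferase from a UAS reporter driven by GAL4-VP16 transactivation; higher means less reporter light so more repression of VP16 activity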
A number is an active result; . = inactive; / = no result shown. In the library only some 1.5% were active in any assay of this set; here they are far more common.

SMILES	NR2E3 ag-1	PG9 Ab binder	NR2E3 ag-2	NR1D1 modulator	NR2E3 ag conf	GAL4-VP16 luc
Cc1cccc(Cc2cnc(N3C(=N)SC(C)C3=O)s2)c1 (stereo not given)	103.4	.	.	.	98.6	.
Oc1c(Cl)cc(Cl)cc1Sc1cc(Cl)cc(Cl)c1O	/	/	.	.	/	/
CC(=O)NCC(=O)NC1CCCc2c1cnn2-c1ccc(C(C)(C)C)cc1 (stereo not given)	.	.	.	.	/	/
CCN(CC)c1ccc(/C=N/NC(=S)NC)c(O)c1	.	.	.	.	.	.
c1ccc(-c2nc3ccccn3c2NC2CCCC2)nc1	.	.	.	.	.	.
CSc1ccc(Cl)c(C(=O)Nc2ccc(Cl)cn2)c1	.	.	.	.	/	/
COCCCNC(=O)C[C@H]1C[C@@]2(C(=O)OC)C(=C[C@H](C(C)C)O[C@@H]2C2CC2)N(CCC2=CCCCC2)C1=O	/	/	/	.	/	/
Cc1nc2ccc(NC(=O)c3ccc(F)cc3Cl)cc2c(=O)[nH]1	/	/	/	.	/	/
Cc1ccc(C2=CCN(C)C(=O)N2c2ccc([N+](=O)[O-])cc2)cc1	/	/	/	.	/	/
Nc1c(CC(=O)O)cccc1C(=O)c1ccc(Br)cc1	/	/	/	.	/	/
CNC(=O)c1cc(Oc2ccc(NC(=O)Nc3ccc(Cl)c(C(F)(F)F)c3)cc2)ccn1	92.1	.	.	.	98.9	81.3
COCC(C)n1c(C)cc(C(=O)CSc2nc3ccccc3c(=O)[nH]2)c1C (stereo not given)	.	.	.	.	.	.
O=C1C(=O)c2cccnc2-c2ncccc21	72	.	/	.	89	.
Cc1c(C(=O)Nc2ccc3c(c2)OCCO3)sc2nc(-c3ccccc3)cn12	.	.	.	.	.	.
CC1CCc2nc(NC(=O)CSc3nc4ccccc4o3)sc2C1 (stereo not given)	84	.	.	.	.	.
COc1ccc(C)cc1NC(=O)NC1CC(=O)N(c2ccc3c(c2)OCCO3)C1 (stereo not given)	72.2	.	/	.	77.8	.
C=CCc1cccc(C=NNC(=O)c2ccco2)c1O	/	/	/	.	/	/
Cn1nnnc1Sc1ncnc2scc(-c3ccccc3C(F)(F)F)c12	.	.	.	.	.	.
C[C@H](CCCCC1(C)OCCO1)CCC(=O)N(c1ccccc1)c1ccccc1	/	/	/	.	/	/
Cc1ccc(NC(=O)c2ccccc2NS(=O)(=O)c2ccc(Cl)s2)cc1	95	.	.	.	97	79
CCC(=O)c1cn(CC(=O)Nc2ccccc2F)c2ccccc12	.	.	.	.	/	/
O=c1[nH]c(=O)n(C2C[C@@H](O)[C@@H](CO)O2)cc1F (stereo not given in full)	/	/	/	.	/	/
CC(C)(C)c1ccc(-n2ncc3c2CCCC3NC(=O)CCN2CCCO2)cc1 (stereo not given)	.	.	.	.	.	.
COc1cc(CSc2nnnn2-c2ccc(C)cc2)cc(OC)c1OC	98	.	.	.	94	84
COc1ccc(C)cc1NC(=O)c1nnn(Cc2cccc(C(F)(F)F)c2)c1N	.	.	.	.	85	.
SMILES	NR2E3 ag-1	PG9 Ab binder	NR2E3 ag-2	NR1D1 modulator	NR2E3 ag conf	GAL4-VP16 luc
COC(=O)C1=C(CN2CCCc3ccccc32)NC(=O)NC1c1ccc(F)cc1 (stereo not given)	84	.	.	.	.	.
CCCCNC(=O)c1cc2n(n1)C(C(F)(F)F)CC(c1ccccc1)N2 (stereo not given)	.	.	.	.	/	/
O=C(Cn1nnc(-c2ccccc2F)n1)Nc1ccc(Cl)cc1	/	/	/	.	/	/
NS(=O)(=O)c1ccc(CCNc2nn3c(-c4ccc(F)c(Cl)c4)cnc3s2)cc1	.	.	/	.	.	.
CCOC(=O)C1(Cc2ccc(Cl)cc2)CCN(C(C)Cc2ccc(O)c(OC)c2)CC1 (stereo not given)	.	.	.	.	86	75
O=C(Nc1c(Cl)cccc1Cl)c1ccc(-c2ccccc2)cc1	.	.	.	.	/	/
CC(=O)c1cc(NC(=O)c2cccc(C(F)(F)F)c2)c(=O)oc1C	.	.	.	.	/	/
Cc1nn(C)cc1C(C)NC(=O)c1cc(COc2cccc3cnccc23)on1 (stereo not given)	.	.	.	.	.	.
CN(C)c1ccc(C=c2c3ccccc3n3c2cc(-c2ccccc2)[n+]3C)cc1	80	.	/	.	93	.
O=S(=O)(c1ccccc1)N1CCC(O)(CSc2ccc(Cl)cc2)CC1	78	.	.	.	95	79
COc1ccc(Oc2c(Cl)cnn(-c3ccc(C(C)C)c(C)c3)c2=O)cc1	/	/	/	.	/	/
CCCN(CCC)S(=O)(=O)c1ccc(C(=O)Nc2nnc(CSC)o2)cc1	.	.	.	.	.	.
CC(NS(=O)(=O)OCC(Cl)(Cl)Cl)c1ccc(C(C)(C)C)cc1 (stereo not given)	.	.	.	.	.	.
Cc1cc(N2CCOCC2)n2ncc(-c3ccc(Cl)cc3)c2n1	.	.	.	.	/	/
O=C1c2ccccc2C(=O)N1Nc1ccccc1	.	.	.	.	.	.
Clc1ccc(-c2nnc3sc(-c4ccc(Br)o4)nn23)c(Cl)c1	.	.	.	.	/	/
Cc1cc(/C=N/n2cnnc2)c(C)n1-c1ccc(OCc2ccc(Cl)cc2)cc1	101.5	.	.	.	97.5	87.3
COc1ccccc1CN(C)C(=O)C1CCCN(c2nc3ccccc3o2)C1 (stereo not given)	/	/	/	.	/	/
O=C(O)CSCC(=O)Nc1ccc(C2CCCCC2)cc1	71.9	.	.	.	.	.
COc1ccc(C(=O)Nc2cc(C(C)=O)c(C)oc2=O)cc1	.	.	.	.	/	/
COc1ccc2sc(-c3ccc(S(C)(=O)=O)cc3)c(-c3ccc4c(c3)OCCO4)c2c1	.	.	/	.	/	/
CCc1ccc2c(c1)NC(=O)C2(C)Cc1ccccc1 (stereo not given)	.	.	/	.	/	/
Cc1ccccc1C(=O)N1CCN(c2ccc(NC(=S)NC(=O)c3cccs3)cc2)CC1	.	.	.	.	.	.
C[N+](C)(C)CCOP(=O)([O-])OP(=O)(O)OC[C@H]1OC(n2ccc(N)nc2=O)[C@H](O)[C@@H]1O (stereo not given in full)	/	/	/	.	/	/
Fc1ccc2cc(C3=CCCCC3)ncc2c1	/	.	/	.	/	/
SMILES	NR2E3 ag-1	PG9 Ab binder	NR2E3 ag-2	NR1D1 modulator	NR2E3 ag conf	GAL4-VP16 luc
COC(=O)c1cc(-c2ccc(C(C)(C)C)cc2)c(=O)n2c1CCC2	/	/	/	.	/	/
O=C(Nc1ccccc1Cc1ccccc1)c1ccccc1NS(=O)(=O)c1ccc(Cl)s1	98	.	.	.	98	86
CC(=O)c1cccc(NS(=O)(=O)c2ccc(-c3cc(C)no3)s2)c1	96	.	.	.	70	.
CC(=O)/C(N=Nc1ccc2c(c1)OCCO2)=C(\C)O	.	.	.	.	.	.
Cc1ccc(S(=O)(=O)Nc2ccccc2C(=O)Nc2nc(-c3ccc(F)cc3)cs2)cc1	94.0	.	.	.	97.8	83.9
Cc1cc(C(=O)COC(=O)c2ccc3c(c2)OCO3)c(C)n1Cc1cccs1	90	.	.	.	77	75
CCOc1ccc2nc(SCC(=O)NNC(=O)c3ccco3)c(C)cc2c1	.	.	.	.	/	/

Screening data deposited in PubChem by several laboratories.
